# What was measured:
# Bifidobacterium animalis [1] = assay: Antimicrobial activity against Bifidobacterium animalis ATCC 27536; type: functional
# Outline: (§1)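 Broth microdilution in MRS plus 0.05% L-cysteine-HCl. Mid-log culture adjusted to OD650 0.1, giving about 2.5 × 10^4 to 5.0 × 10^4 CFU/well, then added to twofold serial dilutions of agent. Plates incubated anaerobically at 37°C for 18 h and read at OD650. MIC is the lowest concentration matching the uninoculated blank OD, taken as the median of four repeats.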
# Bifidobacterium bifidum [2] = assay: Antimicrobial activity against Bifidobacterium bifidum R0071; type: functional; outline: as §1
# Bifidobacterium bifidum [3] = assay: Antimicrobial activity against Bifidobacterium bifidum ATCC 15696; type: functional; outline: as §1
# Bifidobacterium bifidum [4] = assay: Antimicrobial activity against Bifidobacterium bifidum BB12; type: functional; outline: as §1
# Bifidobacterium breve [5] = assay: Antimicrobial activity against Bifidobacterium breve ATCC 15700; type: functional; outline: as §1
# [6] = Antimicrobial activity against Bifidobacterium infantis ATCC 15697; type: functional, Bifidobacterium longum subsp. infantis; conditions: Bifidobacterium longum; outline: as §1
# Bifidobacterium longum [7] = assay: Antimicrobial activity against Bifidobacterium longum ATCC 15708; type: functional; outline: as §1
# Bifidobacterium longum [8] = assay: Antimicrobial activity against Bifidobacterium longum R0175; type: functional; outline: as §1
# Bifidobacterium longum [9] = assay: Antimicrobial activity against Bifidobacterium longum P/N 601377; type: functional; outline: as §1
# [10] = test system: Bifidobacterium pseudolongum; assay: Antimicrobial activity against Bifidobacterium pseudolongum ATCC 25562; type: functional; outline: as §1
# [11] = test system: Bifidobacterium thermophilum; assay: Antimicrobial activity against Bifidobacterium thermophilum ATCC 25866; type: functional; outline: as §1
# Bifidobacterium breve [12] = assay: Antimicrobial activity against Bifidobacterium breve R0070; type: functional; outline: as §1
# Bifidobacterium animalis [13] = assay: Antimicrobial activity against 60 min 1 M HCl-stressed Bifidobacterium animalis ATCC 27536 after 18 hrs; type: functional
# Outline: (§2)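 Mid-log MRS culture pelleted and resuspended in MRS broth brought to pH 2.0 with 1 M HCl, held anaerobically at 37°C for 60 min, then subcultured in MRS (pH 6.5) for 24 h anaerobically before MIC testing by broth microdilution (as for unstressed cells). Table footnote gives 18 h anaerobic regrowth after the stress. MIC is the median of four repetitions.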
# Bifidobacterium bifidum [14] = assay: Antimicrobial activity against 60 min 1 M HCl-stressed Bifidobacterium bifidum R0071 after 18 hrs; type: functional; outline: as §2
# Bifidobacterium bifidum [15] = assay: Antimicrobial activity against 60 min 1 M HCl-stressed Bifidobacterium bifidum BB12 after 18 hrs; type: functional; outline: as §2
# Bifidobacterium breve [16] = assay: Antimicrobial activity against 60 min 1 M HCl-stressed Bifidobacterium breve ATCC 15700 after 18 hrs; type: functional; outline: as §2
# Bifidobacterium breve [17] = assay: Antimicrobial activity against 60 min 1 M HCl-stressed Bifidobacterium breve R0070 after 18 hrs; type: functional; outline: as §2
# [18] = Antimicrobial activity against 60 min 1 M HCl-stressed Bifidobacterium infantis ATCC 15697 after 18 hrs; type: functional, Bifidobacterium longum subsp. infantis; conditions: Bifidobacterium longum; outline: as §2
# Bifidobacterium longum [19] = assay: Antimicrobial activity against 60 min 1 M HCl-stressed Bifidobacterium longum ATCC 15707 after 18 hrs; type: functional; outline: as §2
# Bifidobacterium longum [20] = assay: Antimicrobial activity against 60 min 1 M HCl-stressed Bifidobacterium longum R0175 after 18 hrs; type: functional; outline: as §2
# Bifidobacterium longum [21] = assay: Antimicrobial activity against 60 min 1 M HCl-stressed Bifidobacterium longum P/N 601377 after 18 hrs; type: functional; outline: as §2
# [22] = test system: Bifidobacterium pseudolongum; assay: Antimicrobial activity against 60 min 1 M HCl-stressed Bifidobacterium pseudolongum ATCC 25562 after 18 hrs; type: functional; outline: as §2
# [23] = test system: Bifidobacterium thermophilum; assay: Antimicrobial activity against 60 min 1 M HCl-stressed Bifidobacterium thermophilum ATCC 25866 after 18 hrs; type: functional; outline: as §2
# Bifidobacterium animalis [24] = assay: Antimicrobial activity against 90 mins oxgall-stressed Bifidobacterium animalis ATCC 27536 after 18 hrs; type: functional
# Outline: (§3)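 Cells pelleted from mid-log MRS culture and resuspended in MRS (initial pH 6.5) with 0.3% (wt/vol) oxgall for 90 min anaerobically at 37°C. They were then regrown in MRS pH 6.5 for 24 h (footnote: 18 h) anaerobically and tested for MIC by the same broth microdilution assay. Median of four repetitions.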
# Bifidobacterium bifidum [25] = assay: Antimicrobial activity against 90 mins oxgall-stressed Bifidobacterium bifidum R0071 after 18 hrs; type: functional; outline: as §3
# Bifidobacterium bifidum [26] = assay: Antimicrobial activity against 90 mins oxgall-stressed Bifidobacterium bifidum ATCC 15696 after 18 hrs; type: functional; outline: as §3
# Bifidobacterium bifidum [27] = assay: Antimicrobial activity against 90 mins oxgall-stressed Bifidobacterium bifidum BB12 after 18 hrs; type: functional; outline: as §3
# Bifidobacterium breve [28] = assay: Antimicrobial activity against 90 mins oxgall-stressed Bifidobacterium breve ATCC 15700 after 18 hrs; type: functional; outline: as §3
# Bifidobacterium breve [29] = assay: Antimicrobial activity against 90 mins oxgall-stressed Bifidobacterium breve R0070 after 18 hrs; type: functional; outline: as §3
# [30] = Antimicrobial activity against 90 mins oxgall-stressed Bifidobacterium infantis ATCC 15697 after 18 hrs; type: functional, Bifidobacterium longum subsp. infantis; conditions: Bifidobacterium longum; outline: as §3
# Bifidobacterium longum [31] = assay: Antimicrobial activity against 90 mins oxgall-stressed Bifidobacterium longum ATCC 15707 after 18 hrs; type: functional; outline: as §3
# Bifidobacterium longum [32] = assay: Antimicrobial activity against 90 mins oxgall-stressed Bifidobacterium longum ATCC 15708 after 18 hrs; type: functional; outline: as §3
# Bifidobacterium longum [33] = assay: Antimicrobial activity against Bifidobacterium longum ATCC 15707; type: functional; outline: as §1
# Bifidobacterium longum [34] = assay: Antimicrobial activity against 90 mins oxgall-stressed Bifidobacterium longum R0175 after 18 hrs; type: functional; outline: as §3
# Bifidobacterium longum [35] = assay: Antimicrobial activity against 90 mins oxgall-stressed Bifidobacterium longum P/N 601377 after 18 hrs; type: functional; outline: as §3
# [36] = test system: Bifidobacterium pseudolongum; assay: Antimicrobial activity against 90 mins oxgall-stressed Bifidobacterium pseudolongum ATCC 25562 after 18 hrs; type: functional; outline: as §3
# [37] = test system: Bifidobacterium thermophilum; assay: Antimicrobial activity against 90 mins oxgall-stressed Bifidobacterium thermophilum ATCC 25866 after 18 hrs; type: functional; outline: as §3
# Bifidobacterium animalis [38] = assay: Antimicrobial activity against 90 mins hydrogen peroxide-stressed Bifidobacterium animalis ATCC 27536 after 18 hrs; type: functional
# Outline: (§4)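 Stress applied for 90 min at 37°C under anaerobic conditions, using MRS (initial pH 6.5) containing H2O2 at each strain's own inhibitory concentration. The H2O2 level was set beforehand by microplate tolerance testing. Challenged cells were regrown in MRS for 24 h (footnote: 18 h) before MIC testing by broth microdilution. Median of four repetitions.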
# Bifidobacterium bifidum [39] = assay: Antimicrobial activity against 90 mins hydrogen peroxide-stressed Bifidobacterium bifidum R0071 after 18 hrs; type: functional; outline: as §4
# Bifidobacterium bifidum [40] = assay: Antimicrobial activity against 90 mins hydrogen peroxide-stressed Bifidobacterium bifidum BB12 after 18 hrs; type: functional; outline: as §4
# Bifidobacterium breve [41] = assay: Antimicrobial activity against 90 mins hydrogen peroxide-stressed Bifidobacterium breve ATCC 15700 after 18 hrs; type: functional; outline: as §4
# Bifidobacterium breve [42] = assay: Antimicrobial activity against 90 mins hydrogen peroxide-stressed Bifidobacterium breve R0070 after 18 hrs; type: functional; outline: as §4
# Bifidobacterium longum [43] = assay: Antimicrobial activity against 90 mins hydrogen peroxide-stressed Bifidobacterium longum ATCC 15707 after 18 hrs; type: functional; outline: as §4
# Bifidobacterium longum [44] = assay: Antimicrobial activity against 90 mins hydrogen peroxide-stressed Bifidobacterium longum ATCC 15708 after 18 hrs; type: functional; outline: as §4
# Bifidobacterium longum [45] = assay: Antimicrobial activity against 90 mins hydrogen peroxide-stressed Bifidobacterium longum R0175 after 18 hrs; type: functional; outline: as §4
# Bifidobacterium longum [46] = assay: Antimicrobial activity against 90 mins hydrogen peroxide-stressed Bifidobacterium longum P/N 601377 after 18 hrs; type: functional; outline: as §4
# [47] = test system: Bifidobacterium thermophilum; assay: Antimicrobial activity against 90 mins hydrogen peroxide-stressed Bifidobacterium thermophilum ATCC 25866 after 18 hrs; type: functional; outline: as §4
structure (smiles),measurement,setting,value
CN[C@H](CC(C)C)C(=O)N[C@H]1C(=O)N[C@@H](CC(N)=O)C(=O)N[C@H]2C(=O)N[C@H]3C(=O)N[C@H](C(=O)N[C@H](C(=O)O)c4cc(O)cc(O)c4-c4cc3ccc4O)[C@H](O)c3ccc(c(Cl)c3)Oc3cc2cc(c3O[C@@H]2O[C@H](CO)[C@@H](O)[C@H](O)[C@H]2O[C@H]2C[C@](C)(N)[C@H](O)[C@H](C)O2)Oc2ccc(cc2Cl)[C@H]1O [VANCOMYCIN],MIC,Bifidobacterium animalis [1],500 µg/mL
same,MIC,Bifidobacterium bifidum [2],500 µg/mL
same,MIC,Bifidobacterium bifidum [3],> 500 µg/mL
same,MIC,Bifidobacterium bifidum [4],> 500 µg/mL
same,MIC,Bifidobacterium breve [5],> 500 µg/mL
same,MIC,[6],> 500 µg/mL
same,MIC,Bifidobacterium longum [7],500 µg/mL
same,MIC,Bifidobacterium longum [8],500 µg/mL
same,MIC,Bifidobacterium longum [9],> 500 µg/mL
same,MIC,[10],> 500 µg/mL
same,MIC,[11],> 500 µg/mL
same,MIC,Bifidobacterium breve [12],500 µg/mL
same,MIC,Bifidobacterium animalis [13],> 500 µg/mL
same,MIC,Bifidobacterium bifidum [14],> 500 µg/mL
same,MIC,Bifidobacterium bifidum [15],> 500 µg/mL
same,MIC,Bifidobacterium breve [16],> 500 µg/mL
same,MIC,Bifidobacterium breve [17],> 500 µg/mL
same,MIC,[18],0.98 µg/mL
same,MIC,Bifidobacterium longum [19],> 500 µg/mL
same,MIC,Bifidobacterium longum [20],0.98 µg/mL
same,MIC,Bifidobacterium longum [21],> 500 µg/mL
same,MIC,[22],0.98 µg/mL
same,MIC,[23],> 500 µg/mL
same,MIC,Bifidobacterium animalis [24],1.9 µg/mL
same,MIC,Bifidobacterium bifidum [25],> 500 µg/mL
same,MIC,Bifidobacterium bifidum [26],> 500 µg/mL
same,MIC,Bifidobacterium bifidum [27],> 500 µg/mL
same,MIC,Bifidobacterium breve [28],> 500 µg/mL
same,MIC,Bifidobacterium breve [29],> 500 µg/mL
same,MIC,[30],0.98 µg/mL
same,MIC,Bifidobacterium longum [31],> 500 µg/mL
same,MIC,Bifidobacterium longum [32],0.98 µg/mL
same,MIC,Bifidobacterium longum [33],500 µg/mL
same,MIC,Bifidobacterium longum [34],> 500 µg/mL
same,MIC,Bifidobacterium longum [35],> 500 µg/mL
same,MIC,[36],0.98 µg/mL
same,MIC,[37],> 500 µg/mL
same,MIC,Bifidobacterium animalis [38],> 500 µg/mL
same,MIC,Bifidobacterium bifidum [39],> 500 µg/mL
same,MIC,Bifidobacterium bifidum [40],> 500 µg/mL
same,MIC,Bifidobacterium breve [41],> 500 µg/mL
same,MIC,Bifidobacterium breve [42],> 500 µg/mL
same,MIC,Bifidobacterium longum [43],> 500 µg/mL
same,MIC,Bifidobacterium longum [44],> 500 µg/mL
same,MIC,Bifidobacterium longum [45],> 500 µg/mL
same,MIC,Bifidobacterium longum [46],> 500 µg/mL
same,MIC,[47],> 500 µg/mL
CN[C@@H]1[C@H](O[C@H]2[C@H](O[C@H]3[C@H](O)[C@@H](O)[C@H](N=C(N)N)[C@@H](O)[C@@H]3N=C(N)N)O[C@@H](C)[C@]2(O)C=O)O[C@@H](CO)[C@H](O)[C@H]1O [STREPTOMYCIN],MIC,Bifidobacterium animalis [1],250 µg/mL
same,MIC,Bifidobacterium bifidum [2],250 µg/mL
same,MIC,Bifidobacterium bifidum [3],250 µg/mL
same,MIC,Bifidobacterium bifidum [4],250 µg/mL
same,MIC,Bifidobacterium breve [5],250 µg/mL
same,MIC,[6],250 µg/mL
same,MIC,Bifidobacterium longum [7],250 µg/mL
same,MIC,Bifidobacterium longum [8],62.5 µg/mL
same,MIC,Bifidobacterium longum [9],125 µg/mL
same,MIC,[10],250 µg/mL
same,MIC,[11],250 µg/mL
same,MIC,Bifidobacterium breve [12],15.6 µg/mL
same,MIC,Bifidobacterium animalis [13],125 µg/mL
same,MIC,Bifidobacterium bifidum [14],250 µg/mL
same,MIC,Bifidobacterium bifidum [15],125 µg/mL
same,MIC,Bifidobacterium breve [16],125 µg/mL
same,MIC,Bifidobacterium breve [17],125 µg/mL
same,MIC,[18],250 µg/mL
same,MIC,Bifidobacterium longum [19],250 µg/mL
same,MIC,Bifidobacterium longum [20],31.2 µg/mL
same,MIC,Bifidobacterium longum [21],62.5 µg/mL
same,MIC,[22],250 µg/mL
same,MIC,[23],250 µg/mL
same,MIC,Bifidobacterium animalis [24],125 µg/mL
same,MIC,Bifidobacterium bifidum [25],125 µg/mL
same,MIC,Bifidobacterium bifidum [26],1.9 µg/mL
same,MIC,Bifidobacterium bifidum [27],500 µg/mL
same,MIC,Bifidobacterium breve [28],250 µg/mL
same,MIC,Bifidobacterium breve [29],125 µg/mL
same,MIC,[30],250 µg/mL
same,MIC,Bifidobacterium longum [31],62.5 µg/mL
same,MIC,Bifidobacterium longum [32],250 µg/mL
same,MIC,Bifidobacterium longum [33],250 µg/mL
same,MIC,Bifidobacterium longum [34],125 µg/mL
same,MIC,Bifidobacterium longum [35],125 µg/mL
same,MIC,[36],250 µg/mL
same,MIC,[37],250 µg/mL
same,MIC,Bifidobacterium animalis [38],250 µg/mL
same,MIC,Bifidobacterium bifidum [39],250 µg/mL
same,MIC,Bifidobacterium bifidum [40],250 µg/mL
same,MIC,Bifidobacterium breve [41],500 µg/mL
same,MIC,Bifidobacterium breve [42],250 µg/mL
same,MIC,Bifidobacterium longum [43],62.5 µg/mL
same,MIC,Bifidobacterium longum [44],500 µg/mL
same,MIC,Bifidobacterium longum [45],250 µg/mL
same,MIC,Bifidobacterium longum [46],125 µg/mL
same,MIC,[47],500 µg/mL

# Source: ChEMBL document CHEMBL1142148, “Antibiotic susceptibility profile of bifidobacteria as affected by oxgall, acid, and hydrogen peroxide stress” (2007)
